Measurements taken from ChEMBL document CHEMBL5055647, “Identification and Biological Activity of NFAT-133 Congeners from Streptomyces pactum” (J Nat Prod, 2021).
Calls of active or inactive are those of the source. The calls are words filed in the database; no cut-off is given here.

Tests used:
Staphylococcus aureus = assay: Antibacterial activity against Staphylococcus aureus ATCC 12600 by Whatman paper based disk diffusion assay; assay type: functional, organism-based
How it was run: (§1)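 Test strains grown overnight in LB at 30 °C, 200 rpm; 100 μL culture mixed into 10 mL warm 0.7% LB soft agar and plated. Paper disks loaded with 10 μL of 10 mM compound solution, plates incubated at 37 °C; activity judged by presence and diameter of inhibition zone. Ampicillin (2 mg/mL) positive control.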

Bacillus subtilis = assay: Antibacterial activity against Bacillus subtilis ATCC 6051 by Whatman paper based disk diffusion assay; assay type: functional, organism-based; how it was run: as §1
Escherichia coli = assay: Antibacterial activity against Escherichia coli ATCC 11775 by Whatman paper based disk diffusion assay; assay type: functional, organism-based; how it was run: as §1
Pseudomonas aeruginosa = assay: Antibacterial activity against Pseudomonas aeruginosa ATCC 9721 by Whatman paper based disk diffusion assay; assay type: functional, organism-based; how it was run: as §1
RAW264.7 [1] = assay: Cytotoxicity against mouse RAW264.7 cells up to 50 uM by MTT assay; assay type: cell-based; conditions: raw264.7, 50 µM
How it was run: (§2)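 Cells kept in high-glucose DMEM with 10% heat-inactivated FBS, streptomycin, amphotericin B, 37 °C, 5% CO2; exponential-phase cells seeded ~1.0 × 10^4/well, grown 12 h, then exposed to serial dilutions of compound; medium-only controls. Viability by MTT, absorbance 490 nm.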

HeLa = assay: Cytotoxicity against human HeLa cells up to 50 uM by MTT assay; assay type: functional, cell-based; how it was run: as §2
NCI-H460 = assay: Cytotoxicity against human NCI-H460 cells up to 50 uM by MTT assay; assay type: functional, cell-based; how it was run: as §2
MCF7 = assay: Cytotoxicity against human MCF7 cells up to 50 uM by MTT assay; assay type: functional, cell-based; how it was run: as §2
RAW264.7 [2] = assay: Inhibition of LPS-induced NO production in mouse RAW264.7 cells preincubated for 1 hr followed by LPS stimulation measured after 24 hrs by Griess reagent based assay; assay type: functional, cell-based; conditions: time 25.0 hrs
How it was run: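 Murine macrophages seeded ~1 × 10^4/well, grown 12 h, pretreated with compound 1 h, then LPS 25 ng/mL added for 24 h. Supernatant nitrite measured by Griess reagent (1:1, 37 °C, 15 min, dark), absorbance 520 nm, quantified against 0–100 μM sodium nitrite standards; mean ± SD of independent experiments, t-test, p < 0.05.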

SMILES | Activity (Staphylococcus aureus) | Activity (Bacillus subtilis) | Activity (Escherichia coli) | Activity (Pseudomonas aeruginosa) | Activity (RAW264.7 [1]) | Activity (HeLa) | Activity (NCI-H460) | Activity (MCF7) | inhibition (RAW264.7 [2])
CC(=O)[C@@H](C)[C@@H]1O[C@H](CCO)c2cc(C)ccc2[C@@H]1C | inactive | inactive | inactive | inactive | Non-Toxic | inactive | inactive | inactive | Dose-dependent effect
CC(=O)[C@@H](C)[C@H](O)[C@@H](C)c1ccc(C)cc1/C=C/CO | inactive | inactive | inactive | inactive | Non-Toxic | inactive | inactive | inactive | Dose-dependent effect
C=C[C@H](O)c1cc(C)ccc1[C@H](C)[C@@H](O)[C@H](C)C(C)=O | inactive | inactive | inactive | inactive | Non-Toxic | inactive | inactive | inactive | Dose-dependent effect
CC(=O)[C@@H](C)[C@@H]1O[C@@H](CCO)c2cc(C)ccc2[C@@H]1C | inactive | inactive | inactive | inactive | Non-Toxic | inactive | inactive | inactive | Dose-dependent effect
